Structures are written as SMILES.

Broadly, the GI50 is the concentration at which growth is held to half of that of the control. Read a low GI50 as greater sensitivity of the cells.

What all share (type): functional
The test system of assay [1] is NCI-H23. Kind of assay: Cytotoxicity against human NCI-H23 cells after 48 hrs by sulforhodamine B assay. As to conditions: NCI-H23, 48 h. Summed up:
(§1)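 Cells seeded in 96-well plates with test compounds or doxorubicin control and incubated 48 h. Fixed with 50% trichloroacetic acid, stained with 0.4% sulforhodamine B in 1% acetic acid, and washed with 1% acetic acid. Bound dye was extracted with 10 mM Tris base (pH 10.5) and absorbance read at 540 nm for growth inhibition.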
For orientation: The SRB assay estimates cell density from bound dye.

Assay [2] deals with NUGC-3. The assay can be described thus: Cytotoxicity against human NUGC3 cells after 48 hrs by sulforhodamine B assay. As to conditions: NUGC-3, 48 h. Summed up:
as §1

Assay [3] has as its system MDA-MB-231. Kind of assay: Cytotoxicity against human MDA-MB-231 cells after 48 hrs by sulforhodamine B assay. As to conditions: MDA-MB-231, 48 h. The method in brief: as §1
In assay [4] the test system is ACHN. Kind of assay: Cytotoxicity against human ACHN cells after 48 hrs by sulforhodamine B assay. The method in brief: as §1
The subject of assay [5] is PC-3. The assay can be described thus: Cytotoxicity against human PC3 cells after 48 hrs by sulforhodamine B assay. As to conditions: PC-3, 48 h. Summed up:
as §1

The subject of assay [6] is HCT-15. The assay can be described thus: Cytotoxicity against human HCT15 cells after 48 hrs by sulforhodamine B assay. The following applies: HCT-15, 48 h. Summed up:
as §1

For `NCCCOc1c(Br)cc(CCN)cc1Br` [MOLOKA'IAMINE], the GI50 in assay [1], in assay [2], in assay [3], in assay [4], in assay [5] and in assay [6] was above 70 µM throughout.
For `COC1=C(Br)C[C@@]2(OC=C1Br)ON=C(C(=O)NCCCOc1c(Br)cc(CCNC=C3C(=O)C=CC3=O)cc1Br)[C@H]2O`, the GI50 in assay [1] turned out to be 7 µM; in assay [2] it was 4 µM; in assay [3] it was 3.9 µM; in assay [4] it was 10.3 µM; in assay [5] it was 3.7 µM; in assay [6], 7.4 µM.
`COC1=C(Br)C[C@@]2(OC=C1Br)ON=C(C(=O)NCCCOc1c(Br)cc(CCN)cc1Br)[C@H]2O` (relative stereo): the GI50 in assay [1] came to 12.4 µM; in assay [2], 3.8 µM; in assay [3], 4.3 µM; in assay [4], 5.1 µM; in assay [5] it was 6.9 µM; in assay [6], 3.9 µM.
For `COC1=C(Br)C[C@]2(OC=C1Br)ON=C(C(=O)NCCCOc1c(Br)cc(CCN/C=C3/C(=O)CC(Cl)C3=O)cc1Br)[C@@H]2O` (mixture of isomers), the GI50 in assay [1] was determined as 6.4 µM; in assay [2], 3.5 µM; in assay [3], 1.2 µM; in assay [4], 3.3 µM; in assay [5], 2.3 µM; in assay [6], 3.3 µM.
With `COc1cccc2c1C(=O)c1c(O)c3c(c(O)c1C2=O)C[C@@](O)(C(=O)CO)C[C@@H]3O[C@H]1C[C@H](N)[C@H](O)[C@H](C)O1` [DOXORUBICIN], the GI50 worked out at 1.9 µM in assay [1]; 0.51 µM in assay [2]; 1.8 µM in assay [3]; 2 µM in assay [4]; 0.52 µM in assay [5]; 1.4 µM in assay [6].
Consider `N#CC(=O)NCCCOc1c(Br)cc(CCN)cc1Br` [CERATINAMINE], for which the GI50 in assay [1], in assay [2], in assay [3], in assay [4], in assay [5] and in assay [6] was above 70 µM each time.
As to `COC1=C(Br)C[C@@]2(OC=C1Br)ON=C(C(=O)NCCCOc1c(Br)cc(C(O)CN)cc1Br)[C@H]2O` (relative stereo), the GI50 came to 3.7 µM in assay [1]; 2.5 µM in assay [2]; 0.53 µM in assay [3]; 1.6 µM in assay [4]; 2.7 µM in assay [5]; 4 µM in assay [6].
For `COC1=C(Br)C[C@@]2(OC=C1Br)ON=C(C(=O)NCCCOc1c(Br)cc(C(O)CNC(=O)CCCCCCCCCCCC(C)C)cc1Br)[C@H]2O` (some centres not stated), the concentration for 50% growth inhibition (GI50) in assay [1] was 27 µM; in assay [2], 26 µM; in assay [3], 21 µM; in assay [4], 27 µM; in assay [5] it was 25 µM; in assay [6], 24 µM.
`N#CC(=O)NCCCOc1c(Br)cc(C(O)CN)cc1Br` (configuration not stated): the concentration for 50% growth inhibition (GI50) in assay [1], in assay [2], in assay [3], in assay [4], in assay [5] and in assay [6] was above 70 µM each time.
Take `NCCCOc1c(Br)cc(C(O)CN)cc1Br` (configuration not stated) [HYDROXYMOLOKA'IAMINE]: the 50% growth inhibitory concentration (GI50) in assay [1], in assay [2], in assay [3], in assay [4], in assay [5] and in assay [6] was above 70 µM each time.
With `COC1=C(Br)C[C@@]2(OC=C1Br)ON=C(C(=O)NCCCOc1c(Br)cc(C(O)CNC=C3C(=O)C=CC3=O)cc1Br)[C@H]2O` (some centres not stated) [19-HYDROXYPSAMMAPLYSINE E], the GI50 in assay [1] amounted to 3.6 µM; in assay [2], 2.3 µM; in assay [3], 0.51 µM; in assay [4], 2.3 µM; in assay [5], 1.4 µM; in assay [6], 3.8 µM.
Consider `COC1=C(Br)C[C@]2(OC=C1Br)ON=C(C(=O)NCCCOc1c(Br)cc(C(O)CN/C=C3/C(=O)CC(Cl)C3=O)cc1Br)[C@@H]2O` (mixture of isomers) [19-HYDROXYPSAMMAPLYSINE X], for which the GI50 in assay [1] came to 3.5 µM; in assay [2], 4 µM; in assay [3] it was 0.8 µM; in assay [4] it was 2.5 µM; in assay [5], 2.1 µM; in assay [6] it was 3.5 µM.

The values above are taken from ChEMBL document CHEMBL2417428, “Cytotoxic psammaplysin analogues from a Suberea sp. marine sponge and the role of the spirooxepinisoxazoline in their activity” (2013).
